For five molecules, Tm results are on record in ChEMBL document CHEMBL2413013, “Triplex-forming ability of oligonucleotides containing 1-aryl-1,2,3-triazole nucleobases linked via a two atom-length spacer” (Bioorg Med Chem, 2013).

Experiment [1] in a line: Binding affinity to hairpin double stranded DNA AT base pair in sodium cacodylate buffer at pH 6.8 assessed as triplex-forming ability measuring melting temperature after by UV melting experiment. Summed up:
(§1)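 TFO and hairpin dsDNA target, each strand at 1.89 μM final, in 10 mM sodium cacodylate (pH 6.8) with 100 mM KCl and 50 mM MgCl₂. Annealed in boiling water, then cooled slowly to 5 °C. Melting was followed at 260 nm from 5 to 90 °C at 0.5 °C/min. Tm was taken by the two-point average method, mean of three independent runs.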

Experiment [2] is described as follows: Binding affinity to hairpin double stranded DNA GC base pair in sodium cacodylate buffer at pH 6.8 assessed as triplex-forming ability measuring melting temperature after by UV melting experiment. Summed up: as §1
A short description of experiment [3]: Binding affinity to hairpin double stranded DNA CG base pair in sodium cacodylate buffer at pH 6.8 assessed as triplex-forming ability measuring melting temperature after by UV melting experiment. A digest of the protocol: as §1
The nature of experiment [4]: Binding affinity to hairpin double stranded DNA TA base pair in sodium cacodylate buffer at pH 6.8 assessed as triplex-forming ability measuring melting temperature after by UV melting experiment. Summed up: as §1

Regarding `CC1=CN([C@H]2C[C@H](O[PH](OCCC#N)(OC(C)[C@H]3O[C@@H](n4ccc(N)nc4=O)C[C@@H]3O[PH](OCCC#N)(OC[C@H]3O[C@@H](n4cc(C)c(=O)[nH]c4=O)C[C@@H]3O[PH](OCCC#N)(OC(C)[C@H]3O[C@@H](n4ccc(N)nc4=O)C[C@@H]3O[PH](OCCC#N)(OC[C@H]3O[C@@H](n4cc(C)c(=O)[nH]c4=O)C[C@@H]3O)N(C(C)C)C(C)C)N(C(C)C)C(C)C)N(C(C)C)C(C)C)N(C(C)C)C(C)C)[C@@H](CO[PH](OCCC#N)(O[C@H]3C[C@H](n4ccc(N)nc4=O)O[C@@H]3C(C)O[PH](OCCC#N)(O[C@H]3C[C@H](n4cc(C)c(=O)[nH]c4=O)O[C@@H]3COP(=O)(O)O[C@H]3C[C@H](OCc4cn(-c5ccccc5)nn4)O[C@@H]3CO[PH](OCCC#N)(O[C@H]3C[C@H](n4cc(C)c(=O)[nH]c4=O)O[C@@H]3CO[PH](OCCC#N)(O[C@H]3C[C@H](n4ccc(N)nc4=O)O[C@@H]3C(C)O[PH](OCCC#N)(O[C@H]3C[C@H](n4cc(C)c(=O)[nH]c4=O)O[C@@H]3CO[PH](OCCC#N)(O[C@H]3C[C@H](n4cc(C)c(=O)[nH]c4=O)O[C@@H]3CO[PH](OCCC#N)(O[C@H]3C[C@H](n4cc(C)c(=O)[nH]c4=O)O[C@@H]3CO[PH](OCCC#N)(O[C@H]3C[C@H](n4cc(C)c(=O)[nH]c4=O)O[C@@H]3CO[PH](OCCC#N)(O[C@H]3C[C@H](n4cc(C)c(=O)[nH]c4=O)O[C@@H]3CO)N(C(C)C)C(C)C)N(C(C)C)C(C)C)N(C(C)C)C(C)C)N(C(C)C)C(C)C)N(C(C)C)C(C)C)N(C(C)C)C(C)C)N(C(C)C)C(C)C)N(C(C)C)C(C)C)N(C(C)C)C(C)C)O2)[C@@H](O)NC1=O` (stereo not given in full), the Tm is 20 °C in experiment [1], 22 °C in experiment [2], 22 °C in experiment [3] and 20 °C in experiment [4].

As for `Cc1cn([C@H]2C[C@H](O[PH](OCCC#N)(OC[C@H]3O[C@@H](n4cc(C)c(=O)[nH]c4=O)C[C@@H]3O[PH](OCCC#N)(OC[C@H]3O[C@@H](n4cc(C)c(=O)[nH]c4=O)C[C@@H]3O[PH](OCCC#N)(OC[C@H]3O[C@@H](n4cc(C)c(=O)[nH]c4=O)C[C@@H]3O[PH](OCCC#N)(OC[C@H]3O[C@@H](n4cc(C)c(=O)[nH]c4=O)C[C@@H]3O[PH](OCCC#N)(OC(C)[C@H]3O[C@@H](n4ccc(N)nc4=O)C[C@@H]3O[PH](OCCC#N)(OC[C@H]3O[C@@H](n4cc(C)c(=O)[nH]c4=O)C[C@@H]3O[PH](OCCC#N)(OC[C@H]3O[C@@H](CCc4cn(-c5cccc(O)c5)nn4)C[C@@H]3OP(=O)(O)OC[C@H]3O[C@@H](n4cc(C)c(=O)[nH]c4=O)C[C@@H]3O[PH](OCCC#N)(OC(C)[C@H]3O[C@@H](n4ccc(N)nc4=O)C[C@@H]3O[PH](OCCC#N)(OC[C@H]3O[C@@H](n4cc(C)c(=O)[nH]c4=O)C[C@@H]3O[PH](OCCC#N)(OC(C)[C@H]3O[C@@H](n4ccc(N)nc4=O)C[C@@H]3O[PH](OCCC#N)(OC[C@H]3O[C@@H](n4cc(C)c(=O)[nH]c4=O)C[C@@H]3O[PH](OCCC#N)(OC(C)[C@H]3O[C@@H](n4ccc(N)nc4=O)C[C@@H]3O[PH](OCCC#N)(OC[C@H]3O[C@@H](n4cc(C)c(=O)[nH]c4=O)C[C@@H]3O)N(C(C)C)C(C)C)N(C(C)C)C(C)C)N(C(C)C)C(C)C)N(C(C)C)C(C)C)N(C(C)C)C(C)C)N(C(C)C)C(C)C)N(C(C)C)C(C)C)N(C(C)C)C(C)C)N(C(C)C)C(C)C)N(C(C)C)C(C)C)N(C(C)C)C(C)C)N(C(C)C)C(C)C)N(C(C)C)C(C)C)[C@@H](CO)O2)c(=O)[nH]c1=O` (stereo not given in full), the Tm in experiment [1] was found to be 21 °C; in experiment [2] it was 21 °C; in experiment [3] it was 22 °C; in experiment [4], 22 °C.

Regarding `Cc1cn([C@H]2C[C@H](O[PH](OCCC#N)(OC[C@H]3O[C@@H](n4cc(C)c(=O)[nH]c4=O)C[C@@H]3O[PH](OCCC#N)(OC[C@H]3O[C@@H](n4cc(C)c(=O)[nH]c4=O)C[C@@H]3O[PH](OCCC#N)(OC[C@H]3O[C@@H](n4cc(C)c(=O)[nH]c4=O)C[C@@H]3O[PH](OCCC#N)(OC[C@H]3O[C@@H](n4cc(C)c(=O)[nH]c4=O)C[C@@H]3O[PH](OCCC#N)(OC(C)[C@H]3O[C@@H](n4ccc(N)nc4=O)C[C@@H]3O[PH](OCCC#N)(OC[C@H]3O[C@@H](n4cc(C)c(=O)[nH]c4=O)C[C@@H]3O[PH](OCCC#N)(OC[C@H]3O[C@@H](OCc4cn(-c5ccc(CO)cc5)nn4)C[C@@H]3OP(=O)(O)OC[C@H]3O[C@@H](n4cc(C)c(=O)[nH]c4=O)C[C@@H]3O[PH](OCCC#N)(OC(C)[C@H]3O[C@@H](n4ccc(N)nc4=O)C[C@@H]3O[PH](OCCC#N)(OC[C@H]3O[C@@H](n4cc(C)c(=O)[nH]c4=O)C[C@@H]3O[PH](OCCC#N)(OC(C)[C@H]3O[C@@H](n4ccc(N)nc4=O)C[C@@H]3O[PH](OCCC#N)(OC[C@H]3O[C@@H](n4cc(C)c(=O)[nH]c4=O)C[C@@H]3O[PH](OCCC#N)(OC(C)[C@H]3O[C@@H](n4ccc(N)nc4=O)C[C@@H]3O[PH](OCCC#N)(OC[C@H]3O[C@@H](n4cc(C)c(=O)[nH]c4=O)C[C@@H]3O)N(C(C)C)C(C)C)N(C(C)C)C(C)C)N(C(C)C)C(C)C)N(C(C)C)C(C)C)N(C(C)C)C(C)C)N(C(C)C)C(C)C)N(C(C)C)C(C)C)N(C(C)C)C(C)C)N(C(C)C)C(C)C)N(C(C)C)C(C)C)N(C(C)C)C(C)C)N(C(C)C)C(C)C)N(C(C)C)C(C)C)[C@@H](CO)O2)c(=O)[nH]c1=O` (stereo not given in full), the Tm was determined as 19 °C in experiment [1], 19 °C in experiment [2], 22 °C in experiment [3] and 19 °C in experiment [4].

In the case of `CC1=CN([C@H]2C[C@H](O[PH](OCCC#N)(OC(C)[C@H]3O[C@@H](n4ccc(N)nc4=O)C[C@@H]3O[PH](OCCC#N)(OC[C@H]3O[C@@H](n4cc(C)c(=O)[nH]c4=O)C[C@@H]3O[PH](OCCC#N)(OC[C@H]3O[C@@H](OCc4cn(-c5ccccc5O)nn4)C[C@@H]3OP(=O)(O)OC[C@H]3O[C@@H](n4cc(C)c(=O)[nH]c4=O)C[C@@H]3O[PH](OCCC#N)(OC(C)[C@H]3O[C@@H](n4ccc(N)nc4=O)C[C@@H]3O[PH](OCCC#N)(OC[C@H]3O[C@@H](n4cc(C)c(=O)[nH]c4=O)C[C@@H]3O[PH](OCCC#N)(OC(C)[C@H]3O[C@@H](n4ccc(N)nc4=O)C[C@@H]3O[PH](OCCC#N)(OC[C@H]3O[C@@H](n4cc(C)c(=O)[nH]c4=O)C[C@@H]3O[PH](OCCC#N)(OC(C)[C@H]3O[C@@H](n4ccc(N)nc4=O)C[C@@H]3O[PH](OCCC#N)(OC[C@H]3O[C@@H](n4cc(C)c(=O)[nH]c4=O)C[C@@H]3O)N(C(C)C)C(C)C)N(C(C)C)C(C)C)N(C(C)C)C(C)C)N(C(C)C)C(C)C)N(C(C)C)C(C)C)N(C(C)C)C(C)C)N(C(C)C)C(C)C)N(C(C)C)C(C)C)N(C(C)C)C(C)C)[C@@H](CO[PH](OCCC#N)(O[C@H]3C[C@H](n4cc(C)c(=O)[nH]c4=O)O[C@@H]3CO[PH](OCCC#N)(O[C@H]3C[C@H](n4cc(C)c(=O)[nH]c4=O)O[C@@H]3CO[PH](OCCC#N)(O[C@H]3C[C@H](n4cc(C)c(=O)[nH]c4=O)O[C@@H]3CO[PH](OCCC#N)(O[C@H]3C[C@H](n4cc(C)c(=O)[nH]c4=O)O[C@@H]3CO)N(C(C)C)C(C)C)N(C(C)C)C(C)C)N(C(C)C)C(C)C)N(C(C)C)C(C)C)O2)C(O)NC1=O` (stereo not given in full), the Tm in experiment [1] came to 20 °C; in experiment [2] it was 20 °C; in experiment [3], 23 °C; in experiment [4], 20 °C.

Regarding `Cc1cn([C@H]2C[C@H](O[PH](OCCC#N)(OC[C@H]3O[C@@H](n4cc(C)c(=O)[nH]c4=O)C[C@@H]3O[PH](OCCC#N)(OC[C@H]3O[C@@H](n4cc(C)c(=O)[nH]c4=O)C[C@@H]3O[PH](OCCC#N)(OC[C@H]3O[C@@H](n4cc(C)c(=O)[nH]c4=O)C[C@@H]3O[PH](OCCC#N)(OC[C@H]3O[C@@H](n4cc(C)c(=O)[nH]c4=O)C[C@@H]3O[PH](OCCC#N)(OC(C)[C@H]3O[C@@H](N4C=CC(N)=N[C@@H]4O)C[C@@H]3O[PH](OCCC#N)(OC[C@H]3O[C@@H](n4cc(C)c(=O)[nH]c4=O)C[C@@H]3O[PH](OCCC#N)(OC[C@H]3O[C@@H](OCc4cn(-c5ccccc5C(N)=O)nn4)C[C@@H]3OP(=O)(O)OC[C@H]3O[C@@H](n4cc(C)c(=O)[nH]c4=O)C[C@@H]3O[PH](OCCC#N)(OC(C)[C@H]3O[C@@H](n4ccc(N)nc4=O)C[C@@H]3O[PH](OCCC#N)(OC[C@H]3O[C@@H](n4cc(C)c(=O)[nH]c4=O)C[C@@H]3O[PH](OCCC#N)(OC(C)[C@H]3O[C@@H](n4ccc(N)nc4=O)C[C@@H]3O[PH](OCCC#N)(OC[C@H]3O[C@@H](n4cc(C)c(=O)[nH]c4=O)C[C@@H]3O[PH](OCCC#N)(OC(C)[C@H]3O[C@@H](n4ccc(N)nc4=O)C[C@@H]3O[PH](OCCC#N)(OC[C@H]3O[C@@H](n4cc(C)c(=O)[nH]c4=O)C[C@@H]3O)N(C(C)C)C(C)C)N(C(C)C)C(C)C)N(C(C)C)C(C)C)N(C(C)C)C(C)C)N(C(C)C)C(C)C)N(C(C)C)C(C)C)N(C(C)C)C(C)C)N(C(C)C)C(C)C)N(C(C)C)C(C)C)N(C(C)C)C(C)C)N(C(C)C)C(C)C)N(C(C)C)C(C)C)N(C(C)C)C(C)C)[C@@H](CO)O2)c(=O)[nH]c1=O` (stereo not given in full), the Tm in experiment [1] came to 18 °C; in experiment [2] it was 19 °C; in experiment [3], 21 °C; in experiment [4], 17 °C.
